# Shown are actives, neighbours in structure and some others; about 1.4% of the full set was active somewhere.
# CDK5 inh – CDK5/p35 (human) kinase inhibition; Recombinant CDK5/p35, ADP-Glo luminescence, 60 min; inhibition, % at 10 µM; 0.01% of 330,000 active; AID 488839;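 active means highest replicate inhibition of at least 50% and at least 75% of replicates reaching 50%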;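 further: plate controls were DMSO neutral control for no effect and GW8510 at 10 µM for full effect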
# Target sequence (Q00535 whole entry, looked up): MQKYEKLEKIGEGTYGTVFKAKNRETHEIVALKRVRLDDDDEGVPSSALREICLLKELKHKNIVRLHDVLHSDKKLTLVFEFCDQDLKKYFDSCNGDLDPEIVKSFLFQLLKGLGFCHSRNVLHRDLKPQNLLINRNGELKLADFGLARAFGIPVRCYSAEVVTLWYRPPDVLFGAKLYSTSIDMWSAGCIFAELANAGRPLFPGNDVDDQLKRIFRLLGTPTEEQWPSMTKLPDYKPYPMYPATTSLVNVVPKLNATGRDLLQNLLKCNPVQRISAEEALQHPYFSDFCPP
# Target sequence (Q15078 whole entry, looked up): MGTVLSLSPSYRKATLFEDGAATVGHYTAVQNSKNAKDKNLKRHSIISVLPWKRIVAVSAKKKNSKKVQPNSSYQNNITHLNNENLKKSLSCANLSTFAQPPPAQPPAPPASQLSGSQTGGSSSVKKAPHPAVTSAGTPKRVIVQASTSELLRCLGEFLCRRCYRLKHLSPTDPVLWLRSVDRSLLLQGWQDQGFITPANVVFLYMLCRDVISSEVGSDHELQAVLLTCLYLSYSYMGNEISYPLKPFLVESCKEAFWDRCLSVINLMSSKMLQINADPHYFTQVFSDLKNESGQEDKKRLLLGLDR
# TbMetRS inhib – Trypanosoma brucei MetRS inhibition | 0.4% of 360,000 active | purified T. brucei MetRS, ATP depletion, Kinase-Glo luminescence | inhibition, % at 11.9 µM | AID 624268;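 active means inhibition above a per-plate cutoff of the control wells' mean inhibition plus 3 SD, cut at about 5.5% in these data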;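 further: 0% = DMSO wells median and 100% = median of wells with control inhibitor compound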
#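 Test system – parasite MetRS enzyme · Reagent – substrates ATP, L-methionine and bulk Escherichia coli tRNA · Doses – 11.9 µM compound single dose, 0.9% DMSO · Times – 15 min enzyme-compound preincubation, 2 h reaction, 10 min detection, 25 °C · Signal – Kinase-Glo luminescence, ATP depletion format · Controls – DMSO-only wells as low control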
# CAL PDZ FP-1 – inhibitors of human CAL PDZ peptide binding. AID 504414. Q9HD26. 0.02% of 330,000 active. inhibition, % at 20 µM. purified CAL PDZ, TMR-peptide fluorescence polarization, 1 h;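 active means highest replicate inhibition of at least 40%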;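 further: plate controls were DMSO neutral control wells for no effect and unlabeled competitor peptide control wells for full effect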
#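 material = purified tagged CAL PDZ domain construct (CerCALP) | compound dosing = 20 µM, one dose | times = 1 h at RT | measured by = fluorescence polarization from S- and P-plane intensities, G-factor corrected | read-out = inhibition from polarization loss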
# CAL PDZ FP-2 – inhibitors of human CAL PDZ peptide binding; inhibition, % at 24.9 µM; 0.92% of 300,000 active; purified CAL PDZ, TMR-peptide fluorescence polarization, 1 h;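 active means mean inhibition of at least 30% with at least half of replicates also reaching 30%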;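 further: 0% = DMSO neutral control and 100% = excess unlabeled competitor peptide PRC23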
# DYRK1A inh – inhibitors of rat Dyrk1A kinase; Q63470; ADP-Glo luminescence, NFATc1 peptide; inhibition, % at 12.5 µM; 0.43% of 310,000 active; AID 504441; in the data active means inhibition above about 50%;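 further: plate controls were vehicle with enzyme for no effect and no enzyme for full effect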
# PvdQ acylase – P. aeruginosa PvdQ acylase inhibition. purified PvdQ acylase, fluorescence plate reader. inhibition, % at 10 µM. 0.063% of 340,000 active; in the data active means inhibition above about 30%, passing the limit was not always enough;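 further: 0% = vehicle neutral wells and 100% = reference inhibitor wells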
# * marks the source's active call; other numbers are inactive results; nt = no result given; + = active, no number; ! = a repeat was not active.
SMILES,CDK5 inh,TbMetRS inhib,CAL PDZ FP-1,CAL PDZ FP-2,DYRK1A inh,PvdQ acylase
CN1C(=S)SC(C)(C)C1/[N+]([O-])=C/c1cccnc1 (stereo unspecified),1,0,nt,123*,5,-16
CSC1=NC=C(C#N)C2=NC(c3ccc(Cl)cc3)NN12 (stereo unspecified),nt,-1,nt,nt,nt,nt
NC(=O)c1ccc(-c2ccc(N3C(c4ccsc4)=Cc4ccc(F)cc4C3CC(=O)c3ccco3)cc2)cc1 (stereo unspecified),nt,-1,nt,nt,nt,nt
CC[C@@H]1CC2=C(C(=O)OC(C)(C)O2)[C@H](c2ccc(Cl)cc2)O1,nt,0,nt,nt,nt,nt
Cc1cc(C)n(/N=C\c2c(O)ccc3ccccc23)c(=O)c1C(N)=O,-1,-1,0,50*,1,-7
Cc1ccc([N+](=O)[O-])cc1NC1CC(O)C(CO)O1 (stereo unspecified),0,0,1,31*,11,-2
COC(=O)[C@]12CCCCC=C1N(Cc1ccc(Cl)cc1Cl)C(=O)[C@H](CC(=O)N1CCSCC1)C2,nt,0,nt,nt,nt,nt
C=CCNC(=S)NNC(=O)c1ccccc1,0,-1,-1,3,2,-3
Cn1c(SCC(=O)NNC(=O)c2ccc(Br)cc2)nnc1-c1cccnc1,-1,0,0,63*,1,-7
CCN(CC(=O)Nc1cccc(OC)c1)CC(=O)Nc1cccc2ccccc12,-2,0,-3,-1,-1,-25
CC(C)Oc1ccc2nnnn2n1,0,0,nt,130*,-2,-19
Cc1cccc(N2CCN(C(=O)c3ccc(NC4=NC5CS(=O)(=O)CC5S4)cc3)CC2C)c1 (stereo unspecified),0,0,0,93*,1,-18
COc1ccc(S(=O)(=O)NCc2ccc(C(=O)NCCN(C)Cc3ccccc3)cc2)cc1,nt,1,nt,nt,nt,nt
CCCCNC(=O)c1nc(C2CCN(S(=O)(=O)c3ccc(S(C)(=O)=O)cc3)CC2)oc1-c1ccccc1,nt,0,nt,nt,nt,nt
CNC(=O)c1cc(Nc2nnc(C)c3ccccc23)ccc1OC,0,0,nt,35*,23,-18
CCOc1ccc(NC(=O)CSc2nnnn2-c2ccc(C(N)=O)cc2)cc1,2,-1,nt,66*,-3,-19
COc1ccc(-c2cc(C(=O)NCc3ccco3)c3ccccc3n2)cc1OC,1,-1,-1,69*,-3,-14
CC1CCCCC1NC(=O)c1ccc(-n2cncn2)cc1 (stereo unspecified),-1,0,-1,1,-2,-9
CCCCNC(=O)C1C(c2ccc(C(F)(F)F)cc2)=Nc2ccccc2N1C(=O)c1cccc2ccccc12 (stereo unspecified),nt,-1,nt,nt,nt,nt
Clc1ccccc1OCc1nc(-c2ccccn2)no1,0,0,-5,-6,-2,-7
CN(C)C/C=C/C(=O)Nc1cccc(-c2c[nH]c3ncnc(Oc4ccc(NC(=O)CC(=O)Nc5ccc(F)cc5)cc4F)c23)c1,0,0,-2,-7,68*,-8
CN(C)/N=C/C=C1\CC/C(=C\c2ccc(Br)cc2)C1=O,-1,0,-1,49*,-1,-13
CCc1nnc(NC(=O)c2cc(C)nc3ccccc23)s1,1,0,-1,65*,8,-11
CCNC(=O)C1CCCN(C(=O)c2ccc3ccccc3c2)CC1 (stereo unspecified),nt,0,nt,nt,nt,nt
COC(=O)[C@@H]1C[C@@H](C(=O)O)[C@H](C)C1(C)C,2,0,1,43*,-14,-9
CCOC(=O)c1c(C)[nH]c(C)c1C(=O)CN1C(=O)NC2(CCCCCC2)C1=O,0,0,0,35*,1,-8
Cc1cnc(C(=O)N2CCN(S(=O)(=O)c3cc(C(F)(F)F)cc(C(F)(F)F)c3)CC2)cn1,-3,0,1,-4,-4,-6
CCCCSc1cc(C)nc(N)n1,1,-1,-3,39*,-2,-14
CCCCN1CC(C)(C)[C@H](CC(=O)NC)C1=O,nt,0,nt,nt,nt,nt

# Screens: PubChem, several laboratories
